Measured values from ChEMBL document CHEMBL1629590, “Variety of antiprion compounds discovered through an in silico screen based on cellular-form prion protein structure: Correlation between antiprion activity and binding affinity” (Antimicrob Agents Chemother, 2009).

Tests used:
[1] = biological target: Major prion protein (Mus musculus) (UniProt P04925); assay: Antiprion activity against mouse recombinant PrP expressed in Fukuoka-1 stain infected mouse GT1-7 cells at 10 uM after 72 hrs by Western blotting; format: cell-based
Sequence of Major prion protein (Mus musculus) (P04925 whole entry): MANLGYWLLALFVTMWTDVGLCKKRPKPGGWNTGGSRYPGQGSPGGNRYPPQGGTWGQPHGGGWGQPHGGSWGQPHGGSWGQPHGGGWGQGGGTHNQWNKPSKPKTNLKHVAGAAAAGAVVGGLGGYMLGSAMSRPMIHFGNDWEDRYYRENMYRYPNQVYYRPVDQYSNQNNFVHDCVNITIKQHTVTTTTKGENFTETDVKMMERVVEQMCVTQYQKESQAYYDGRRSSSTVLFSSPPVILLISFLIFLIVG
Method in brief: (§1)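 GT+FK cells (GT1-7 neuronal line persistently infected with Fukuoka-1 agent) in DMEM/10% FBS, 37°C, 5% CO2; 1.5 × 10⁵ cells/well, dosed 15 h after plating with compound from fresh 10 mM DMSO stock (vehicle 0.1%) for 72 h. Lysates in Triton X-100/deoxycholate buffer adjusted to 2 mg/ml protein; PrP^Sc by Western blot with M-20 antibody, densitometry versus solvent control; effective if <70% of control; ≥2 independent experiments.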

[2] = biological target: Major prion protein (Mus musculus) (UniProt P04925); assay: Antiprion activity against mouse recombinant PrP expressed in Fukuoka-1 stain infected mouse GT1-7 cells assessed as remaining PrP-res level at 10 uM after 72 hrs by Western blotting relative to control; format: cell-based; method in brief: as §1
Major prion protein = Major prion protein (Mus musculus, UniProt P04925); assay: Binding affinity to mouse recombinant PrP (121-231) after 10 mins by surface plasmon resonance assay
Sequence of Major prion protein (P04925 whole entry): as above
Method in brief: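 Recombinant mouse PrP(121-231) immobilized on CM5 chip; compounds at various concentrations injected in HEPES-buffered saline (pH 7.4) with 0.1% P20 and 5% DMSO, 1 min at 30 μl/min, then buffer alone for 10 min. Blank-chip corrected; Kd fitted from concentration dependence of sensorgram response.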

[3] = Solubility of the compound; format: physicochemical

Compound | Activity [2] [%] | also measured
Cc1cc2cc3c(cc2nc1SCCN1CCCCC1)OCCO3 | 47.4 | Activity [1]: < 70%; Kd (Major prion protein; read-out: Kd): 50.8 µM
O=C(CN1C(=O)COc2ccccc21)N1CCCc2ccccc21 | 57.5 | 
CC1CCCCN1CC(=O)Nc1sc2c(c1C#N)CCCCC2 (stereo not drawn) | 58.8 | Kd (Major prion protein; read-out: Kd): 21.9 µM
Cc1cccc2cc(C#N)c(N3CCCN(C(=O)C4CCC4)CC3)nc12 | 50.6 | 
CCCc1nc2ccccc2n1CC(=O)N1CCCc2ccccc21 | 67.2 | 
O=C(COc1ncnc2ccccc12)NC1CCCc2ccccc21 (stereo not drawn) | 53 | 
O=C(NCc1ccccn1)C1CC2c3ccccc3C1c1ccccc12 (stereo not drawn) | 54.7 | solubility [3]: Insoluble
CC(=O)N(Cc1ccccc1)Cc1cc2cccc(C)c2n2nnnc12 |  | Kd (Major prion protein): Not Active
N#Cc1c(NC(=O)c2cc3c(s2)CCCC3)sc2c1CCCC2 | 66.9 | 
CCC(C)C(NC(=O)c1ccccc1)C(=O)N1CCc2ccccc21 (stereo not drawn) | 36.8 | Activity [1]: < 70%; Kd (Major prion protein; read-out: Kd): 51.2 µM
O=C1c2cccc3cccc(c23)N1CC(=O)N1CC2CCC1C2 (stereo not drawn) | 65 | 
Cc1ccc(NC(=O)CN2C(=O)NC3(CCc4ccccc43)C2=O)cc1 (stereo not drawn) | 150 | 
CC1CCCCC1NC(=O)COc1ncnc2sc3c(c12)CCC3 (stereo not drawn) | 68.8 | 
C=CCNC(=O)NC(=O)CSc1nc2ccccc2n1CC(C)C |  | Kd (Major prion protein): Not Active
Cc1cccc2cc3c(N)c(C(=O)NC4CCCC4)sc3nc12 | 41.9 | Activity [1]: < 70%; Kd (Major prion protein; read-out: Kd): 86.1 µM
O=C(CSc1nc2ccccc2[nH]1)NC1CCCc2ccccc21 (stereo not drawn) | 64.9 | 
O=C(Cc1coc2cc3c(cc12)CCC3)N1CCc2ccccc21 | 63.7 | 
CCCCNc1nc2ccccc2n1CC(=O)N1CCc2ccccc21 | 37.3 | Activity [1]: < 70%; Kd (Major prion protein; read-out: Kd): 20 µM
O=C(CSc1ncnc2sc3c(c12)CCC3)NCC1CCCO1 (stereo not drawn) |  | Kd (Major prion protein): Not Active
O=C(CN1C(=O)NC2(CCCc3ccccc32)C1=O)N1CCCCC1 (stereo not drawn) | 67.1 | 
O=C(COC(=O)c1c2c(nc3ccccc13)CCC2)NC1CCCC1 | 62.9 | 
O=C(Cc1c[nH]c2ccccc12)NC1CCc2ccccc2C1 (stereo not drawn) | 55.3 | Kd (Major prion protein; read-out: Kd): 48.6 µM
Cc1ccc2c(c1)c1c(n2CC(O)CN2CCCCC2)C(=O)CCC1 (stereo not drawn) | 51.3 | 
CN1/C(=C/C(=O)Nc2cccs2)c2ccccc2CC1(C)C | 57.4 | 
Cc1cccc(NC(=O)N2CCCC2C(=O)NC2CCCC2)c1 (stereo not drawn) | 63.2 | 
O=C(CCc1nc2ccccc2c(=O)[nH]1)NC1CCCc2ccccc21 (stereo not drawn) | 65 | 
CC1Cc2ccccc2N1C(=O)COc1ncnc2sccc12 (stereo not drawn) | 67.4 | 
